ChEMBL document CHEMBL3870337, “Development of a triazole class of highly potent Porcn inhibitors” (Bioorg Med Chem Lett, 2016)
Active and inactive are the calls of the source. The calls are words filed in the database; no cut-off is given here.

biological target: T1, Protein-serine O-palmitoleoyltransferase porcupine (Mus musculus, UniProt Q9JJJ7); assay: Inhibition of porcupine-mediated Wnt signaling in mouse L-cells after 24 hrs by springerImage-Topflash reporter assay; settings: not given
T1 sequence (Q9JJJ7 whole entry): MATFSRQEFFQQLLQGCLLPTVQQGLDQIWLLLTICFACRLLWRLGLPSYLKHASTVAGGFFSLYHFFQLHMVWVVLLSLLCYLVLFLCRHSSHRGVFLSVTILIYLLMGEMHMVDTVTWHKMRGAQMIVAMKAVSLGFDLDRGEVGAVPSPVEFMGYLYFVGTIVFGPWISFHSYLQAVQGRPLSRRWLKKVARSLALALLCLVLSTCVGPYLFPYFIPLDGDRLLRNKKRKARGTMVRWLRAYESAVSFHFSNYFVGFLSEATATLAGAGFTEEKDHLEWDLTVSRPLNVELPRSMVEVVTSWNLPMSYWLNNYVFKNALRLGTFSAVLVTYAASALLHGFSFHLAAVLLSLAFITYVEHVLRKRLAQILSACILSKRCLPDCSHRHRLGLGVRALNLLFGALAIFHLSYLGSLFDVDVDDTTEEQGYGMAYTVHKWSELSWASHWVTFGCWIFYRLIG

Compared with O=C(Cn1nnc(-c2ccncc2)c1-c1ccccc1)Nc1ccc(-c2ccncc2)cc1, O=C(Cn1nnc(-c2ccncc2)c1-c1ccccc1)Nc1ccc(-c2cccnc2)cc1 is 29-fold higher in EC50: 7 nM for the first, 200 nM for the second. The first is the more potent here.

Going from CC(C(=O)Nc1ccc(-c2ccccc2)cn1)n1nnc(-c2ccncc2)c1-c1ccccc1 (stereo unspecified) to CCC(C(=O)Nc1ccc(-c2ccccc2)cn1)n1nnc(-c2ccncc2)c1-c1ccccc1 (stereo unspecified), the EC50 rises from 3 nM to 12 nM (4-fold).

Compared with O=C(Cn1nnc(-c2ccccc2)c1-c1ccccc1)Nc1ccc(-c2ccccc2)cn1, O=C(Cn1nnc(-c2ccncc2)c1-c1ccccc1)Nc1ccc(-c2ccccc2)cn1 is 5000-fold lower in EC50: 400 nM for the first, 0.08 nM for the second.

O=C(Cn1nnc(-c2ccncc2)c1-c1ccccc1)Nc1ccc(-c2ccco2)cn1 and O=C(Cn1nnc(-c2ccncc2)c1-c1ccccc1)Nc1ccc(-c2ccoc2)cn1 are within 1.5-fold of each other in EC50: 0.4 nM for the first, 0.6 nM for the second.

First: O=C(Cn1nnc(-c2ccncc2)c1-c1ccccc1)Nc1ccc(-c2ccccc2)nc1
Second: O=C(Cn1nnc(-c2ccncc2)c1-c1ccccc1)Nc1ccc(-c2ccccn2)cc1
The EC50 of the first is 9-fold lower: 0.2 nM for the first, 1.8 nM for the second.

Compared with Cc1cccc(-c2c(-c3ccncc3)nnn2CC(=O)Nc2ccc(-c3ccccc3)cn2)c1, Cc1ccccc1-c1c(-c2ccncc2)nnn1CC(=O)Nc1ccc(-c2ccccc2)cn1 is 100-fold higher in EC50: 0.4 nM for the first, 40 nM for the second. The first is the more potent here.

First: CCOC(=O)c1ccc(-c2c(-c3ccncc3)nnn2CC(=O)Nc2ccc(-c3ccccc3)cn2)cc1
Second: COc1ccc(-c2c(-c3ccncc3)nnn2CC(=O)Nc2ccc(-c3ccccc3)cn2)cc1
The EC50 of the first is 3.9-fold higher: 0.7 nM for the first, 0.18 nM for the second. The second is the more potent here.

Compared with O=C(Cn1cc(-c2ccccn2)nn1)Nc1ccc(-c2ccccc2)cn1, O=C(Cn1cc(-c2cccnc2)nn1)Nc1ccc(-c2ccccc2)cn1 is lower in EC50: > 5000 nM for the first, 100 nM for the second. The second is the more potent here.

Going from O=C(Cn1nnc(-c2ccncc2)c1-c1ccccc1)Nc1ccc(-c2cncnc2)cn1 to O=C(Cn1nnc(-c2ccncc2)c1-c1ccccc1)Nc1ccc(-c2cccnc2)cn1, the EC50 rises from 1.8 nM to > 1000 nM. The first is the more potent here.

Compared with O=C(Cn1nnc(-c2ccncc2)c1-c1ccccc1)Nc1ncc(-c2ccccc2)s1, O=C(Cn1nnc(-c2ccncc2)c1-c1ccccc1)Nc1ncc(-c2ccccc2)cn1 is 10000-fold lower in EC50: 80000 nM for the first, 8 nM for the second.

O=C(Cn1nnc(-c2ccncc2)c1-c1ccc(C(F)(F)F)cc1)Nc1ccc(-c2ccccc2)cn1 and O=C(Cn1nnc(-c2ccncc2)c1-c1ccc(F)cc1)Nc1ccc(-c2ccccc2)cn1 are within 1.5-fold of each other in EC50: 0.3 nM for the first, 0.2 nM for the second.

Compared with O=C(Cn1cc(-c2ccncc2)nn1)Nc1ccc(-c2ccccc2)cn1, O=C(Cn1cc(-c2ccccc2)nn1)Nc1ccc(-c2ccccc2)cn1 is higher in EC50: 9 nM for the first, > 5000 nM for the second.

O=C(Cn1nnc(-c2ccncc2)c1-c1cccc2ccccc12)Nc1ccc(-c2ccccc2)cn1 and COc1ccccc1-c1c(-c2ccncc2)nnn1CC(=O)Nc1ccc(-c2ccccc2)cn1 are within 1.5-fold of each other in EC50: 6.5 nM for the first, 9 nM for the second.

First: O=C(Cn1nnc(-c2ccncc2)c1-c1ccccc1)Nc1cccc(-c2ccccc2)c1
Second: O=C(Cn1nnc(-c2cccnc2)c1-c1ccccc1)Nc1ccc(-c2ccccc2)cn1
The EC50 of the first is 54-fold higher: 270 nM for the first, 5 nM for the second. The second is the more potent here.

Compared with O=C(Cn1nnc(-c2ccncc2)c1-c1ccccc1)Nc1ccc(N2CCCCC2)cn1, O=C(Cn1nnc(-c2ccncc2)c1-c1ccccc1)Nc1ccc(N2CCCCC2)cc1 is lower in EC50: > 1000 nM for the first, 8 nM for the second.

Going from COc1ccc(-c2nnn(CC(=O)Nc3ccc(-c4ccccc4)cn3)c2-c2ccccc2)cc1 to Cc1cc(-c2nnn(CC(=O)Nc3ccc(-c4ccccc4)cn3)c2-c2ccccc2)ccn1, the EC50 falls from 18 nM to 0.14 nM (130-fold).

Compared with O=C(Cn1nnc(-c2ccnc(F)c2)c1-c1ccccc1)Nc1ccc(-c2ccccc2)cn1, O=C(Cn1nnc(-c2ccnc(C(F)(F)F)c2)c1-c1ccccc1)Nc1ccc(-c2ccccc2)cn1 is 4.6-fold higher in EC50: 0.13 nM for the first, 0.6 nM for the second.

N#Cc1ccc(-c2c(-c3ccncc3)nnn2CC(=O)Nc2ccc(-c3ccccc3)cn2)cc1 and O=C(Cn1nnc(-c2ccncc2)c1-c1ccccc1)Nc1ccc(-c2ccsc2)cn1 are within 1.5-fold of each other in EC50: 0.48 nM for the first, 0.65 nM for the second.

Compared with O=C(Cn1nnc(-c2ccccn2)c1-c1ccccc1)Nc1ccc(-c2ccccc2)cn1, O=C(Cn1nnc(-c2ccccc2C(F)(F)F)c1-c1ccccc1)Nc1ccc(-c2ccccc2)cn1 is 5-fold lower in EC50: 2500 nM for the first, 500 nM for the second.

biological target: T2, Protein-serine O-palmitoleoyltransferase porcupine (Homo sapiens) (UniProt Q9H237); assay: Inhibition of porcupine-mediated phosphorylation of LRP6 in human HeLa cells at 1 uM after 24 hrs by Western blot analysis; assay type: cell-based; settings: not given
T2 sequence (whole entry): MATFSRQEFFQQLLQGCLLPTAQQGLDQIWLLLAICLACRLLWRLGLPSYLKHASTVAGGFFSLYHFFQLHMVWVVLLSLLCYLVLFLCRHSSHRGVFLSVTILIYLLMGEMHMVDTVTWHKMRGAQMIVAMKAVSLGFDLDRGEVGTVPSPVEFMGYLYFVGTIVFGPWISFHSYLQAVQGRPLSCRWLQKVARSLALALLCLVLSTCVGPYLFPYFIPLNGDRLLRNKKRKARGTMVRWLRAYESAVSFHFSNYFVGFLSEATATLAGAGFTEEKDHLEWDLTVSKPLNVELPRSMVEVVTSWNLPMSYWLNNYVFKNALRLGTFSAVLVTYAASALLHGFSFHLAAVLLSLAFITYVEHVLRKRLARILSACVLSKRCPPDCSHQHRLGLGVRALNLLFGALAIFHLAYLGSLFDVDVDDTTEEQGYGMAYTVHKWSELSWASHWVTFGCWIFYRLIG
Procedure, shortened: (§1)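 HeLa cells, which have high cell-autonomous Wnt signalling, were treated for 24 h with compound, the LGK974 reference or DMSO vehicle. Cell lysates were then analysed by Western blot for phosphorylation of LRP6 and of Dvl2/3, used as biochemical markers of Wnt pathway activity.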

For O=C(Cn1nnc(-c2ccncc2)c1-c1ccccc1)Nc1ccc(-c2ccccc2)cn1, the inhibition was “Active”.

tested on: not listed separately; assay: Half life in ICR/CD-1 mouse liver S9 fraction at 2 uM in presence of NADPH by LC-MS/MS analysis; assay type: ADME, subcellular; settings: s9, 2 µM

Going from O=C(CSc1nnc(-c2ccncc2)n1-c1ccccc1)Nc1ccc(-c2cccnc2)cc1 to O=C(Cn1cc(-c2ccncc2)nn1)Nc1ccc(-c2ccccc2)cn1, the t1/2 rises from 0.25 h to 3.33 h (13-fold).

tested on: not listed separately; assay: Stability in mouse plasma at 2 uM in presence of NADPH by LC-MS/MS analysis; settings: not given

For O=C(Cn1nnc(-c2ccncc2)c1-c1ccccc1)Nc1ccc(-c2ccccc2)cn1, the half-life at 2 µM was > 4 h.

biological target: T2, Protein-serine O-palmitoleoyltransferase porcupine (Homo sapiens); assay: Inhibition of porcupine-mediated phosphorylation of dishevelled 2/3 in human HeLa cells at 1 uM after 24 hrs by Western blot analysis; assay type: cell-based; settings: not given; procedure, shortened: as §1

For O=C(Cn1nnc(-c2ccncc2)c1-c1ccccc1)Nc1ccc(-c2ccccc2)cn1, the inhibition was “Active”.

tested on: not listed separately; assay: Half life in mouse plasma at 2 uM in presence of NADPH by LC-MS/MS analysis; assay type: ADME, cell-free; settings: not given

In the case of O=C(CSc1nnc(-c2ccncc2)n1-c1ccccc1)Nc1ccc(-c2cccnc2)cc1, the t1/2 is reported as < 0.083 h.

O=C(Cn1nnc(-c2ccncc2)c1-c1ccccc1)Nc1ccc(-c2ccccc2)cn1 and O=C(Cn1cc(-c2ccncc2)nn1)Nc1ccc(-c2ccccc2)cn1 are within 1.5-fold of each other in t1/2: 2.17 h for the first, 1.67 h for the second.
